The values below come from ChEMBL document CHEMBL1165965, “Synthesis and structure-activity relationships of 1,2,3,4-tetrahydropyrido[2,3-b]pyrazines as potent and selective inhibitors of the anaplastic lymphoma kinase” (Bioorg Med Chem, 2010).

For test [1], the target named is Serine/threonine-protein kinase pim-1 (Homo sapiens) (UniProt P11309). As to the kind of experiment: Inhibition of PIM1 at 1 uM.
The target of test [2] is T1, Ephrin type-A receptor 8 (Homo sapiens) (UniProt P29322).
T1 sequence (whole entry): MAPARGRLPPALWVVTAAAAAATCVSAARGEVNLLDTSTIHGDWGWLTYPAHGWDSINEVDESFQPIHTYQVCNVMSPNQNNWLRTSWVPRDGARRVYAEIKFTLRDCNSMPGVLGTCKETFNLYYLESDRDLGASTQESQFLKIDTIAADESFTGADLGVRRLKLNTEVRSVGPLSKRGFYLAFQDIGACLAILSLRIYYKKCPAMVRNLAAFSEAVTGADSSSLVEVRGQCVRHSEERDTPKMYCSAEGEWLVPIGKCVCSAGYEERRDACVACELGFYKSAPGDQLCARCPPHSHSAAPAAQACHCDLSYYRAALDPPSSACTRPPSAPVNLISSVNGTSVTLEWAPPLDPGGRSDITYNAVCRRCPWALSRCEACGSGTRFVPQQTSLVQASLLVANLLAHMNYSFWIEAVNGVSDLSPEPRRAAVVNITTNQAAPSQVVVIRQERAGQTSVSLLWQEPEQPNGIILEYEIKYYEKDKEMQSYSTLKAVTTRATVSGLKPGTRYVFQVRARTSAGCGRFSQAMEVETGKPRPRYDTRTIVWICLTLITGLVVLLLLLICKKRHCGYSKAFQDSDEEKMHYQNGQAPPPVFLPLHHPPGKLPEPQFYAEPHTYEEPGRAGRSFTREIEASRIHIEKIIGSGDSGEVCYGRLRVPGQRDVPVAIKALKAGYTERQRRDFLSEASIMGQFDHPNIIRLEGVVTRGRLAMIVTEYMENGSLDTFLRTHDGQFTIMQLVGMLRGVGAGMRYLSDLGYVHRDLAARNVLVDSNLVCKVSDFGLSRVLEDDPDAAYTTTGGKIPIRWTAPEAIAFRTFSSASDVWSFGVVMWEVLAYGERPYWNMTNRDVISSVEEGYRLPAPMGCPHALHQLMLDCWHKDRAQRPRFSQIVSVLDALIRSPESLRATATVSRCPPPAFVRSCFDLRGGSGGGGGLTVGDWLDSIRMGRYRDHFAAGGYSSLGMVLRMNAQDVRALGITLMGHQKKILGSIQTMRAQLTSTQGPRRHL
As to the kind of experiment: Inhibition of EPHA8 at 1 uM. The procedure, abridged:
(§1)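 Single-concentration screen using Ambit Bioscience KINOMEscan technology across a panel of 250–400 kinases. Per-kinase inhibition from this screen was summarized as S(90), the fraction of kinases inhibited by more than 90%.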

In test [3] the target is Platelet-derived growth factor receptor beta (Homo sapiens) (UniProt P09619). Nature of the test: Inhibition of PDGFRB at 1 uM.
For test [4], the target named is Mitogen-activated protein kinase 1 (Homo sapiens) (UniProt P28482). Nature of the test: Inhibition of ERK2 at 1 uM. The essentials: as §1
Mitogen-activated protein kinase 1 (Homo sapiens), sequence (P28482 whole entry): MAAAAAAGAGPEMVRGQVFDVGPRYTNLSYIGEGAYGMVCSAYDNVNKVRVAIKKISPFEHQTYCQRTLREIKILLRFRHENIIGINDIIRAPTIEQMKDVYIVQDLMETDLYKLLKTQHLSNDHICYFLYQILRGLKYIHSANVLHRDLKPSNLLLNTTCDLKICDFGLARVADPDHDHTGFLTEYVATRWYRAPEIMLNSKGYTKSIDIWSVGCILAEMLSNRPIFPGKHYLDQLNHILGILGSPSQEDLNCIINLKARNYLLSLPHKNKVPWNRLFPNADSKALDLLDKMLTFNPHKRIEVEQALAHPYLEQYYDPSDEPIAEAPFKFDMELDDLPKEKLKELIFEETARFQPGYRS
In test [5] the target is RAC-alpha serine/threonine-protein kinase (Homo sapiens) (UniProt P31749). As to the kind of experiment: Inhibition of AKT1 at 1 uM. The essentials:
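Ambit KINOMEscan screen at a single concentration across a 250–400 kinase panel, recorded as percent inhibition. Selectivity was expressed as S(90), the fraction of kinases inhibited >90%.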

The target in test [6] is LIM domain kinase 2 (Homo sapiens) (UniProt P53671). Nature of the test: Inhibition of LIMK2 at 1 uM. The essentials: (§2)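 Single-concentration screen on the Ambit KINOMEscan platform, run against a panel of 250–400 kinases. Per-kinase inhibition was also summarized as S(90), the fraction of kinases inhibited by more than 90%.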
LIM domain kinase 2 (Homo sapiens), sequence (P53671 whole entry, looked up, the tested form may be a part): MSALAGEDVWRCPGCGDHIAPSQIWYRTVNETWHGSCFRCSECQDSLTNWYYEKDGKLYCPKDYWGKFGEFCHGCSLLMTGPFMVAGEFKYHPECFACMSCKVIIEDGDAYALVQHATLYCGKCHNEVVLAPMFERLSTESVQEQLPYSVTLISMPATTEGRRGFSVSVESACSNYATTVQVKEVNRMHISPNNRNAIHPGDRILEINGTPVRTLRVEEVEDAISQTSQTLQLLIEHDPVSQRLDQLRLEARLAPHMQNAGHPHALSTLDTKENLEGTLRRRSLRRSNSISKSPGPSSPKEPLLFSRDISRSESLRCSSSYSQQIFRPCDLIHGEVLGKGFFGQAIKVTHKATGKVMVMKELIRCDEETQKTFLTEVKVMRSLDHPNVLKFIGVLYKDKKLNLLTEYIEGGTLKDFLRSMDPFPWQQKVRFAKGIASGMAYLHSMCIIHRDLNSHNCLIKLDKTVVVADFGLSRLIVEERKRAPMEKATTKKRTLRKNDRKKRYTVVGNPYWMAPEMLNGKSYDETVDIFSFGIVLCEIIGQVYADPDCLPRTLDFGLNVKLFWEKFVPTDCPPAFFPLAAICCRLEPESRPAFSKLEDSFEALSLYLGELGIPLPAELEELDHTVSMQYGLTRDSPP
Test [7] concerns the target Tyrosine-protein kinase HCK (Homo sapiens) (UniProt P08631). As to the kind of experiment: Inhibition of HCK at 1 uM. The essentials:
as §2

The target in test [8] is Mitogen-activated protein kinase 9 (Homo sapiens) (UniProt P45984). As to the kind of experiment: Inhibition of JNK2 at 1 uM. The essentials: as §2
Mitogen-activated protein kinase 9 (Homo sapiens), sequence (P45984 whole entry, looked up): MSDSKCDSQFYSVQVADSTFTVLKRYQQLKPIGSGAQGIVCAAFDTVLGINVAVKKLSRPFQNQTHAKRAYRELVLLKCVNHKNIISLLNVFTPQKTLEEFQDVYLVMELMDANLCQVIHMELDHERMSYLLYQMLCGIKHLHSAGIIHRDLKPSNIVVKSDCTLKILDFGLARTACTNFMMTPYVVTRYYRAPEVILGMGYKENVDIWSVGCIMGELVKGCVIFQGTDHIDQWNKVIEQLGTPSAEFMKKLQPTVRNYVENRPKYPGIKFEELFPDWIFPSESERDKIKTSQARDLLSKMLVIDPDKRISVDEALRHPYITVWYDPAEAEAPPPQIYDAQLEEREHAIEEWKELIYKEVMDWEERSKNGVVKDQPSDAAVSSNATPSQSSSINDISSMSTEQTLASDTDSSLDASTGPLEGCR
In test [9] the target is Serine/threonine-protein kinase MRCK alpha (Homo sapiens) (UniProt Q5VT25). Nature of the test: Inhibition of MRCKA at 1 uM. The essentials:
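Kinase-panel screen using KINOMEscan technology, with 250–400 kinases per panel. Each compound was tested at a single concentration, and inhibition of each kinase was recorded. Selectivity was summarised as S(90), the fraction of kinases inhibited by more than 90%.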

For test [10], the target named is T2, Serine/threonine-protein kinase DCLK1 (Homo sapiens) (UniProt O15075).
T2 sequence (whole entry): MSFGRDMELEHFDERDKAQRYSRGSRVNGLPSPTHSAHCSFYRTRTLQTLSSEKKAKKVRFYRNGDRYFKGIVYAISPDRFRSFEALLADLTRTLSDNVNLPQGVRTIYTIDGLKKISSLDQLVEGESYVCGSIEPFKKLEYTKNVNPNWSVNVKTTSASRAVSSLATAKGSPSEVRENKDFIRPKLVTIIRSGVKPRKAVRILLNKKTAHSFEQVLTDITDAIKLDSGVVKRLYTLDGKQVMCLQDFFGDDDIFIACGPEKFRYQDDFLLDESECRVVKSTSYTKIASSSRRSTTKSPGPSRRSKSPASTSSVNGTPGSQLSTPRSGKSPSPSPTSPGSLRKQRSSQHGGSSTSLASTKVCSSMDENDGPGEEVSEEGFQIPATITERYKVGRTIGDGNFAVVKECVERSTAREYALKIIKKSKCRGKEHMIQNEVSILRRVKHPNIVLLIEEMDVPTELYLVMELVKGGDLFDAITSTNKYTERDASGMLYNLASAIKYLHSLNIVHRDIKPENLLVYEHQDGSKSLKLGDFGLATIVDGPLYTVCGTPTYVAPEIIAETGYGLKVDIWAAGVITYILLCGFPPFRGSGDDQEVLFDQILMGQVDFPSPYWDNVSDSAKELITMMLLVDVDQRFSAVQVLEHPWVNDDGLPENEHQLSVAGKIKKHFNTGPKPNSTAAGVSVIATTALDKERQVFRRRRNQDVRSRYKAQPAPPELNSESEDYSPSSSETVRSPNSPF
As to the kind of experiment: Inhibition of DCAMKL1 at 1 uM.

Test [11] concerns the target Cyclin-dependent kinase 9 (Homo sapiens) (UniProt P50750). As to the kind of experiment: Inhibition of CDK9 at 1 uM.
For test [12], the target named is T3, Serine/threonine-protein kinase 17B (Homo sapiens) (UniProt O94768).
T3 sequence (whole entry): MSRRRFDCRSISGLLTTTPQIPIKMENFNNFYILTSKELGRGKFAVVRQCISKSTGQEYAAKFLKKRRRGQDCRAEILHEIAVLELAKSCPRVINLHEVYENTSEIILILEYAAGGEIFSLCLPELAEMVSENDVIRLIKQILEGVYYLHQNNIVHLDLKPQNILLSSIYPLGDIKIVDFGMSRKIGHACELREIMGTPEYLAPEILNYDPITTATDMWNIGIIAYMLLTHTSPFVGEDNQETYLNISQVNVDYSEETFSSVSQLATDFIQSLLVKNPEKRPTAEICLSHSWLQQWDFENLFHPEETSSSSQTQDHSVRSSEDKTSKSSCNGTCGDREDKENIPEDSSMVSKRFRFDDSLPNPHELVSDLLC
Nature of the test: Inhibition of DRAK2 at 1 uM.

Test [13] has as its target Serine/threonine-protein kinase SBK1 (Homo sapiens) (UniProt Q52WX2). As to the kind of experiment: Inhibition of SBK1 at 1 uM.

For orientation: inhibition means the relative decrease from the control value, in per cent.

Bounds are passed on as bounds.

Cyclin-dependent kinase 9 (Homo sapiens), sequence (P50750 whole entry): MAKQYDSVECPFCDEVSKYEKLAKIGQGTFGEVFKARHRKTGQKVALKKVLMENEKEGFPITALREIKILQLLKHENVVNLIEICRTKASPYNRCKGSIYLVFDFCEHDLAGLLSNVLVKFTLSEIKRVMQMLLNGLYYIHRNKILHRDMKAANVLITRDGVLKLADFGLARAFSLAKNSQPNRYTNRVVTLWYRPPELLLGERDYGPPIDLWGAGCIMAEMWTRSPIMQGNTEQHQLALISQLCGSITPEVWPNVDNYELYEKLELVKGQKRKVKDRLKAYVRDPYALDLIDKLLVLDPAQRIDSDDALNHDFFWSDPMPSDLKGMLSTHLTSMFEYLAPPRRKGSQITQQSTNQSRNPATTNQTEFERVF
Serine/threonine-protein kinase MRCK alpha (Homo sapiens), sequence (Q5VT25 whole entry): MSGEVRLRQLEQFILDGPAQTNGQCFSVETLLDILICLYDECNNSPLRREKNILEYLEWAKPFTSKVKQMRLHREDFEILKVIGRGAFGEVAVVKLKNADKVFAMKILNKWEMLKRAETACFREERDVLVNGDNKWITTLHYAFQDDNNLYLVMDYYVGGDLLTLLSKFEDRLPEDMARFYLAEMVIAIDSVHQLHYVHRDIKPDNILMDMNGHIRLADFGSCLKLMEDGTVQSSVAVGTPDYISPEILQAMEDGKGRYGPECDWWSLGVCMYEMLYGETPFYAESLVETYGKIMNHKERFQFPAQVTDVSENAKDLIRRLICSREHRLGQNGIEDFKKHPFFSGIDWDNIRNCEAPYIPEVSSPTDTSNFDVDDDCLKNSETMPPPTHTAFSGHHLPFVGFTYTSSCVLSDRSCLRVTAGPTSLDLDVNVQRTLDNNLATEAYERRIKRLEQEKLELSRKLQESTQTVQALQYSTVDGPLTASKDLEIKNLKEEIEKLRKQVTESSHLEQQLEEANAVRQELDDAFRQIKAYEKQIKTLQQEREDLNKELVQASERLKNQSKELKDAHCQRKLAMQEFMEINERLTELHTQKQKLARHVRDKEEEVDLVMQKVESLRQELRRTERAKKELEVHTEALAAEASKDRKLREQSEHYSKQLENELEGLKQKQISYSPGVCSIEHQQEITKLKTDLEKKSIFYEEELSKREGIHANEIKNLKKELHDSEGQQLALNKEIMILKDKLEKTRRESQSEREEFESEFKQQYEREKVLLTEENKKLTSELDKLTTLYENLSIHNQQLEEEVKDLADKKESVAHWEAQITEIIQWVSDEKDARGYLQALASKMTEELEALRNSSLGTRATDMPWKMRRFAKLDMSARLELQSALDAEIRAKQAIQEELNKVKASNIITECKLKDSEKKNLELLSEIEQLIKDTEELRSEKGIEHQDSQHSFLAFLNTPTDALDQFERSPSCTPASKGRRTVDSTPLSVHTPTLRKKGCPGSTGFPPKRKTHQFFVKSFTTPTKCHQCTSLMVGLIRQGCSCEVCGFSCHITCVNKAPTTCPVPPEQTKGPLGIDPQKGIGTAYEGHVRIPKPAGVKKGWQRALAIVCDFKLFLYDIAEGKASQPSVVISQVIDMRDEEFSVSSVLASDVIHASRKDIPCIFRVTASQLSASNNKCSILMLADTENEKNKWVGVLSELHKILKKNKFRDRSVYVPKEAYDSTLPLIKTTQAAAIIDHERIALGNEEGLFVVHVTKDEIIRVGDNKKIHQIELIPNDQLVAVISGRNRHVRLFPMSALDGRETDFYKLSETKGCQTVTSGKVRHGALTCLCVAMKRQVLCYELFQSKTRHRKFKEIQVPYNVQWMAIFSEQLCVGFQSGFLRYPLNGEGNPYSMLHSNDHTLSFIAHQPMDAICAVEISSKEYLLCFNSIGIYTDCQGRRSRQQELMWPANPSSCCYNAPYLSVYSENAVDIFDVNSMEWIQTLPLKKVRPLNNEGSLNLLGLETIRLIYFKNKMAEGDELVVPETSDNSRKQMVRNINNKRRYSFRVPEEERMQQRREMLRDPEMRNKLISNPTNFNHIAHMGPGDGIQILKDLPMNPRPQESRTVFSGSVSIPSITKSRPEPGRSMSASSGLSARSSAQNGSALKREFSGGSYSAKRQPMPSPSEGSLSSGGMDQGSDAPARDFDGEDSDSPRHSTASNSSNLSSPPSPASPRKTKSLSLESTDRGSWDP
RAC-alpha serine/threonine-protein kinase (Homo sapiens), sequence (P31749 whole entry): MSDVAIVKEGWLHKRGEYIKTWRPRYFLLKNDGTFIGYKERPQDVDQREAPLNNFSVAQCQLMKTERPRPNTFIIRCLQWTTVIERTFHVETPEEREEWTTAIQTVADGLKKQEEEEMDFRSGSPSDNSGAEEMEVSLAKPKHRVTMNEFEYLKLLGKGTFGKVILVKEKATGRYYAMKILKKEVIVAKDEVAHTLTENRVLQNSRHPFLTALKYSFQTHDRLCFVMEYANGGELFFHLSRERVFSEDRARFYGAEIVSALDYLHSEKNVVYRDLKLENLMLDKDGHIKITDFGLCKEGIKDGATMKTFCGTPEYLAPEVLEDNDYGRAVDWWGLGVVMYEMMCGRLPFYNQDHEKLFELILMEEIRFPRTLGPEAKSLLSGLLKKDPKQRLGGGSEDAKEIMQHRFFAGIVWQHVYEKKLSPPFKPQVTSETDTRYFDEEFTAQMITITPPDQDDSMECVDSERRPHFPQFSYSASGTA
Serine/threonine-protein kinase SBK1 (Homo sapiens), sequence (Q52WX2 whole entry): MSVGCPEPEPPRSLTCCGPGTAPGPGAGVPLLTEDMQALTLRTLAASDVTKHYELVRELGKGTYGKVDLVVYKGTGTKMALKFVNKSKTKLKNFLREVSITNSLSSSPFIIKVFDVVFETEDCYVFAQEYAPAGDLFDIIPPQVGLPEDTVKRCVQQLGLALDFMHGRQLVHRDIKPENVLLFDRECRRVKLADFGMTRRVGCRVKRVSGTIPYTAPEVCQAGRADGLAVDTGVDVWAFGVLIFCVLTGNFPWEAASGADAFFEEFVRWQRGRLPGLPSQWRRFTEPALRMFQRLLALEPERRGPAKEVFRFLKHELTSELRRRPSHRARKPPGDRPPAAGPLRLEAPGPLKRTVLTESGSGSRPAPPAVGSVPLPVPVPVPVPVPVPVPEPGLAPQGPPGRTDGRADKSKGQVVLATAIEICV
Serine/threonine-protein kinase pim-1 (Homo sapiens), sequence (P11309 whole entry, looked up): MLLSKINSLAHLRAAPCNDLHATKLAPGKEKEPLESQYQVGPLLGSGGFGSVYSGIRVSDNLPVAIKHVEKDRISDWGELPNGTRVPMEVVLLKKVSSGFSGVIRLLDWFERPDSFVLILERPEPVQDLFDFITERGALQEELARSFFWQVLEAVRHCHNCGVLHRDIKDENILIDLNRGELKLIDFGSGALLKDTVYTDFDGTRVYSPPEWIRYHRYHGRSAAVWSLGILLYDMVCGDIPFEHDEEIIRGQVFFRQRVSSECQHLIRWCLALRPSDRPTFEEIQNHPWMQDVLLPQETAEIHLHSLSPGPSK

Take `O=C(c1ccc(-c2cnc3c(c2)N(Cc2cc(Cl)ccc2C(F)(F)F)CCN3)cc1)N1CCCCC1`: the inhibition in test [1], in test [2], in test [3], in test [4], in [5] and in [6] was under 50% throughout. Also, the inhibition in test [7], in test [8] and in [9] was under 50% in each case.
Regarding `CN1CCN(c2ccc(-c3cnc4c(c3)N(Cc3c(F)ccc(F)c3Cl)CCN4)cn2)CC1`, the inhibition in test [10], in test [1], in [2], in test [11], in test [3] and in test [12] was under 50% throughout. For the same compound, the inhibition in test [4], in test [5], in [6], in [7], in test [8] and in test [13] was under 50% throughout. This compound also gave an inhibition in test [9] of under 50%.
With `COC1CCN(C(=O)c2ccc(-c3cnc4c(c3)N(Cc3cc(Cl)ccc3C(F)(F)F)CCN4)cc2)CC1`, the inhibition in test [1], in test [2], in [3], in [4], in test [5] and in test [6] was under 50% each time. The inhibition in test [7], in test [8] and in test [9] was under 50% each time.
Consider `O=C(O)c1ccc(-c2cnc3c(c2)N(Cc2cc(Cl)ccc2C(F)(F)F)CCN3)cc1`, for which the inhibition in test [1], in [2], in test [3], in test [4], in test [5] and in test [6] was under 50% in each case. Also, the inhibition in [7], in test [8] and in test [9] was under 50% throughout.
With `FC(F)(F)c1ccc(Cl)cc1CN1CCNc2ncc(-c3ccnc(N4CCNCC4)c3)cc21`, the inhibition in test [10] is 98%; in test [1], under 50%; in test [2], under 50%; in test [11], under 50%; in test [3], 92%; in [12], under 50%. In addition, the inhibition in test [4], in [5], in test [6], in test [7], in [8] and in [13] was under 50% in each case. The same compound displayed an inhibition in [9] of under 50%.
On to `CN1CCN(c2ccc(-c3cnc4c(c3)N(Cc3cc(Cl)ccc3Cl)CCN4)cn2)CC1`, for which the inhibition in [10] is 90%; in test [1] it was under 50%; in [2], under 50%; in test [11], under 50%; in test [3], under 50%; in test [12] it was under 50%. For the same compound, the inhibition in [4], in test [5], in test [6], in [7], in test [8] and in test [13] was under 50% throughout. Besides, the inhibition in test [9] is under 50%.
In the case of `O=C(c1ccc(-c2cnc3c(c2)N(Cc2cc(Cl)ccc2C(F)(F)F)CCN3)cc1)N1CCC(N2CCCC2)CC1`, the inhibition in [1] was under 50%; in [2] it was under 50%; in test [3], 76.4%; in [4] it was under 50%; in test [5], under 50%; in test [6] it was under 50%. Besides, the inhibition in test [7], in [8] and in test [9] was under 50% each time.
For the compound `CN1CCN(c2ccc(-c3cnc4c(c3)N(Cc3cc(Cl)ccc3C(F)(F)F)CCN4)cn2)CC1`, the inhibition in [10] was 91%; in test [1], under 50%; in [2], under 50%; in test [11] it was under 50%; in test [3], under 50%; in [12], under 50%. In addition, the inhibition in test [4], in test [5], in test [6], in test [7], in [8] and in [13] was under 50% each time. Besides, the inhibition in test [9] was under 50%.
For the compound `CC(=O)N1CCN(c2cc(-c3cnc4c(c3)N(Cc3cc(Cl)ccc3C(F)(F)F)CCN4)ccn2)CC1`, the inhibition in [10], in test [1], in [2], in test [11], in [3] and in test [12] was under 50% throughout. Further, the inhibition in test [4], in test [5], in test [6], in [7], in [8] and in test [13] was under 50% throughout. Further, the inhibition in test [9] is under 50%.
Consider `CN1CCN(c2ccc(-c3cnc4c(c3)N(Cc3cc(F)ccc3F)CCN4)cn2)CC1`, for which the inhibition was 94% in test [10]; under 50% in test [1]; under 50% in test [2]; under 50% in test [11]; under 50% in test [3]; under 50% in test [12]. In addition, the inhibition in [4], in test [5], in test [6], in test [7], in test [8] and in [13] was under 50% throughout. Also, the inhibition in [9] is under 50%.
